Source: PubChem
Shown are actives, neighbours in structure and some others; about 1.4% of the full set was active somewhere.
MOR-DOR ag-1 = OPRM1-OPRD1 heterodimerization agonism | P35372+P41143 | cells, luminescence | activation, % at 9.3 µM | AID 504326 | 340,000 tested, 0.3% active
Target sequence (P35372 whole entry, looked up): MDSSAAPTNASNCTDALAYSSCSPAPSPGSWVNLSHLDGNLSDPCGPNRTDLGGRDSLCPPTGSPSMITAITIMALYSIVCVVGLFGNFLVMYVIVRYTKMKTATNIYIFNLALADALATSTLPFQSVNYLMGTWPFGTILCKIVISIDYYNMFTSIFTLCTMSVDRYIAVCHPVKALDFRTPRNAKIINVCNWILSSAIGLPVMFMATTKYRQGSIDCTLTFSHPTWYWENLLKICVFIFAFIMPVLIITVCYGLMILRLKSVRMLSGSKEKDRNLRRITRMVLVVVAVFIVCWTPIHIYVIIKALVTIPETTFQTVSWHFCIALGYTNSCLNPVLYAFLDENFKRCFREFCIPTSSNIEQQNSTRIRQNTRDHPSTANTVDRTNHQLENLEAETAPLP
Target sequence (P41143 whole entry, looked up): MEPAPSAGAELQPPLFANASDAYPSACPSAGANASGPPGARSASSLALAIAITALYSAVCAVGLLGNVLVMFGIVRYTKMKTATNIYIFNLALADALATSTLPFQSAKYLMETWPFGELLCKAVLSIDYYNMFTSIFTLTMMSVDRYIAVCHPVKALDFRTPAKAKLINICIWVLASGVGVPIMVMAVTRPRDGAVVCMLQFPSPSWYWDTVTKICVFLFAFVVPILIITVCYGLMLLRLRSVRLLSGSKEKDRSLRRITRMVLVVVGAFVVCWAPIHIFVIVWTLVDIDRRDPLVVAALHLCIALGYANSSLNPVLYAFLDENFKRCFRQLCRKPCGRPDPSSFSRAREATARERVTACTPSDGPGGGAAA
Arr AP2 block = blocks beta-arrestin peptide binding to AP2 adaptin; 340,000 tested, 0.31% active; AID 504490; FITC-arrestin peptide / GST-AP2 beads, flow cytometry; AP2 beta2 appendage carries R879A mutation; inhibition, % at 10 µM;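 active = inhibition above a set limit, near 3 SD of compounds lacking own fluorescence, cut at about 54% in these data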
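System: GST-AP2 R879A bound to glutathione beads, E. coli-expressed. Also added: 50 nM FITC-arrestin peptide. Schedule: compound with beads 12 min RT, then probe 1 h RT. Signal: bead flow cytometry, FITC channel. Read-out basis: percent response.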
HTR5A inv ag = inverse agonist of human HTR5A in OPRM1-OPRD1 counter-screen | AID 504634 | 340,000 tested, 0.083% active | inhibition, % at 9.3 µM | HTR5A cell line, luminescence, inverse agonism; in the data active = inhibition mostly above about 23%, no sharp cut-off; inactive = mostly below about 18%
DAGLB inhibitor = diacylglycerol lipase beta (human) inhibition | Q8NCG7 | HEK293T DAGLB membrane lysate, EnzChek fluorogenic substrate | inhibition, % at 5.17 µM | 340,000 tested, 0.059% active | AID 504411; in the data active = inhibition above about 34%
MOR-DOR inv ag = inverse agonists of human mu-delta opioid receptor heterodimerization. inhibition, % at 9.3 µM. cell-based MOR-DOR heterodimer luminescence, inverse agonism. P35372+P41143. 340,000 tested, 0.21% active. AID 504357; in the data active = inhibition above about 22%, passing the limit was not always enough
HTR5A ag ctr = HTR5A agonism, opioid heterodimer counter-screen | P47898 | HTR5A agonist assay, luminescence, cell-based | activation, % at 9.3 µM | 340,000 tested, 0.61% active; in the data active = activation mostly above about 9.5%, no sharp cut-off; inactive = mostly below about 7.6%
MOR-DOR ag-2 = opioid heterodimer agonism, HTR5A counter-screen; shares compounds with HTR5A ag ctr; U2OS counter-screen cells, complementation luminescence, 3 h; activation, % at 9.3 µM; 800 tested, 13% active
HTR5A ag confirm = confirmation of human HTR5A agonists; activation, % at 9.3 µM; 800 tested, 17% active; HTR5A agonist cell assay, luminescence; shares compounds with HTR5A ag ctr; in the data active = activation above about 17%
Hits are given with their value; n = inactive; x = no result shown. Cut-off read from the data, not from the text of the source, unless noted: active = activation above about 18%; inactive = the rest.

SMILES	MOR-DOR ag-1	Arr AP2 block	HTR5A inv ag	DAGLB inhibitor	MOR-DOR inv ag	HTR5A ag ctr	MOR-DOR ag-2	HTR5A ag confirm
O=C(O/N=C(\c1ccccc1)c1ccccn1)c1cccc2ccccc12	n	n	n	n	n	39	133	n
Cc1ccc(-c2nc(NC(=O)c3nn(C)cc3[N+](=O)[O-])sc2C)cc1	n	n	n	n	n	n	x	x
COc1cc(/C=C2\SC(=S)N(C(C(=O)O)c3ccccc3)C2=O)ccc1O (stereo unspecified)	n	n	n	n	n	n	x	x
COc1ccc(C2C(C(=O)c3ccc(C)o3)=C(O)C(=O)N2Cc2cccnc2)cc1 (stereo unspecified)	n	n	n	n	n	14.6	181.9	n
COc1ccc(C(=O)CC(=O)C(=O)NCCc2cccc(C)c2)cc1	n	n	n	n	n	16	n	n
CCc1ccc(OCC(=O)Nc2cccc3nsnc23)cc1	n	n	n	n	n	n	x	x
COc1ccccc1C(CNC(=O)c1cccc(S(=O)(=O)Nc2ccc(F)cc2)c1)N1CCCC1 (stereo unspecified)	n	n	n	n	n	65	n	n
Cc1cn(C2CCCO2)c(=O)nc1N (stereo unspecified)	n	n	n	n	n	n	x	x
Cc1c(NC(=O)Oc2ccccc2)sc(=S)n1C	n	n	n	n	n	15.1	n	42.8
Cn1nc(OCc2ccccc2)ccc1=O	n	n	n	n	n	n	x	x
CN1C[C@H](C(=O)NC2(C)OC3(O)[C@@H]4CCCN4C(=O)[C@H](Cc4ccccc4)N3C2=O)CC2c3cccc4[nH]cc(c34)C[C@H]21 (stereo partly specified)	n	n	n	n	n	32	n	63
Cc1ccccc1-n1nc(C(=O)c2cccs2)cc(-c2nc3ccccc3[nH]2)c1=N	n	n	n	n	n	n	x	x
Cc1ccc(-c2nc(NC(=O)c3nn(C)cc3[N+](=O)[O-])sc2C)cc1C	n	n	n	n	n	17.5	23.5	n
CCCc1nnc(NC(=O)c2c(O)c3c([nH]c2=O)CCCC3)s1	n	n	n	n	n	15.6	n	n
COc1ccc2[nH]cc(CCNC(=O)C3CC(=O)N(c4ccc(Cl)cc4)C3)c2c1 (stereo unspecified)	n	n	n	n	n	32.6	n	n
COc1ccc(OC)c(-c2nn(-c3ccccc3)cc2C(=O)NC2(C)CCS(=O)(=O)C2)c1 (stereo unspecified)	x	x	x	n	x	x	x	x
C/C(=N\NC(=O)CNc1ccccc1)c1ccccc1	n	n	n	n	n	18	n	n
O=C(Nc1ccc(N2CCN(Cc3ccccc3F)CC2)cc1)c1ccc([N+](=O)[O-])o1	n	n	n	n	n	25.1	n	n
O=C(COC(=O)CN1C(=O)c2ccccc2C1=O)Nc1ccccc1[N+](=O)[O-]	n	n	n	n	n	n	x	x
CCOC(=O)CSc1nc2nc(Cl)c(Cl)nc2[nH]1	x	x	x	n	x	x	x	x
CCN(CC)S(=O)(=O)c1ccc(C(=O)NCC(=O)NCc2ccc3c(c2)OCO3)cc1	x	x	x	n	x	x	x	x
O=C(NC1CCCN(CCc2ccccc2)C1)c1c[nH]c2ccccc12 (stereo unspecified)	n	n	n	n	n	n	x	x
CCOCCc1nnc(NC(=O)c2cc(OC)c(OC)cc2[N+](=O)[O-])s1	n	n	n	n	n	n	x	x
CCCC(=O)C1=C(O)C(C(=O)OC)C(C)(C)CC1=Nc1ccccc1 (stereo unspecified)	n	n	n	n	n	n	x	x
Oc1[nH]c2ccccc2c1N=Nc1ccccc1	n	n	n	n	n	n	x	x
SMILES	MOR-DOR ag-1	Arr AP2 block	HTR5A inv ag	DAGLB inhibitor	MOR-DOR inv ag	HTR5A ag ctr	MOR-DOR ag-2	HTR5A ag confirm
CN1OC[C@@H]2CN[C@H](c3cccc(Oc4ccccc4)c3)C[C@@H]21	x	x	x	n	x	x	x	x
COc1ccc(NS(=O)(=O)c2cccc(C(=O)NCC(c3ccccc3OC)N3CCCC3)c2)cc1 (stereo unspecified)	n	n	n	n	n	n	x	x
c1cnc2nc3c4ccccc4c4ccccc4c3nc2c1	n	n	n	n	n	n	x	x
CN(C)CCCN(C(=O)CCS(=O)(=O)c1ccccc1)c1nc2cc3c(cc2s1)OCO3	n	n	n	n	n	15	n	n
Cc1ccccc1Oc1ccc2c(c1)[C@@H]1C[C@H](N(C)C(=S)Nc3ccc(F)cc3)[C@H]([C@H](C)O)C(=O)N1CC2	x	x	x	n	x	x	x	x
Cc1ccc2sc(N(CCCN(C)C)C(=O)CCS(=O)(=O)c3ccccc3)nc2c1C	n	n	n	n	n	15	n	n
CC(C)N1CCc2c(sc(NC(=O)c3ccc4ccccc4c3)c2C(N)=O)C1	n	n	n	n	n	18.3	n	18.4
CCOc1ccc(N2CC(C(=O)NCCc3c[nH]c4ccc(OC)cc34)CC2=O)cc1 (stereo unspecified)	n	n	n	n	n	20.0	n	n
COc1ccc2[nH]cc(CCNC(C)=O)c2c1	n	n	n	n	n	n	x	x
COC(=O)C1=C(C)N(CCc2c[nH]c3ccc(OC)cc23)C(=O)C1	n	n	n	n	n	17.1	n	42.0
O=C(O)c1cc(S(=O)(=O)N2CCOCC2)ccc1N1CCCCC1	n	n	n	n	n	n	x	x
COc1ccc(C(=O)N2CCN(c3ccccc3Cl)CC2)cc1S(=O)(=O)NC1CC1	n	n	n	n	n	17.8	95.7	n
Cc1cc(C)c(C(=O)Nc2ccc(Br)c(C(F)(F)F)c2)c(C)c1	n	n	n	n	n	18.4	n	n
COc1ccc(/C=N/NC(=O)CNS(=O)(=O)c2ccccc2)cc1	n	n	n	n	n	21	n	n
COC(=O)c1ccc(-c2cc(C(=O)O)c3cc4c(cc3n2)OCCO4)cc1	n	n	n	n	n	17.0	n	n
O=C(O)c1ccccc1C(=O)Nc1ccc(Br)c(C(F)(F)F)c1	n	n	n	n	n	n	x	x
COc1ccc(C(=O)NCc2c(C)nn(Cc3ccccc3)c2C)cc1S(=O)(=O)N1CCOCC1	n	n	n	n	n	16.6	n	n
O=C(C1=COCCO1)N1CCN(c2nc3ccc([N+](=O)[O-])cc3s2)CC1	n	n	n	n	n	16	83	n
O[C@H]1CN(CC2CCCCC2)[C@@H](c2ccc(Cl)cc2)C[C@@H]1n1cc(-c2ccc(F)cc2)nn1	x	x	x	n	x	x	x	x
O=S(=O)(NCc1ccc(F)cc1)c1cccc(S(=O)(=O)N2CCOCC2)c1	n	n	n	n	n	19.6	n	n
C/C(=N/NC(=O)CNC(=O)c1ccccc1)c1ccc(C)cc1	n	n	n	n	n	n	x	x
COc1ccc(C(=O)N2CCN(CCc3ccccc3)CC2)cc1[N+](=O)[O-]	n	n	n	n	n	19.2	n	n
CN(C(=O)c1cccc(NC(=O)Cc2ccc(NC(=O)C3CCCN(C(=O)CCc4ccccc4)C3)cc2)c1)C1CCC1 (stereo unspecified)	n	n	n	n	n	20	n	n
COc1ccc2nnc(-c3ccccc3)n2n1	n	n	n	n	n	n	x	x
